A short description of data set [1]: Cytotoxicity against HEK293A cells transfected with alpha-1A adrenergic receptor assessed as cell viability by sulforhodamine B assay. As to conditions: Homo sapiens, HEK293-A. It counts as cell-based. The gist of the method: (§1)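 Standard sulforhodamine B colorimetric assay in HEK293A cells stably transfected with α1A-AR or α1D-AR.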
Background: The SRB assay estimates cell density from bound dye.

A short description of data set [2]: Cytotoxicity against HEK293A cells transfected with alpha-1D adrenergic receptor assessed as cell viability by sulforhodamine B assay. The data set is classed as cell-based. As to conditions: Homo sapiens, HEK293-A. The gist of the method: as §1
Data set [3] addresses T1, Alpha-1D adrenergic receptor (Homo sapiens, UniProt P25100).
T1 sequence (P25100 whole entry): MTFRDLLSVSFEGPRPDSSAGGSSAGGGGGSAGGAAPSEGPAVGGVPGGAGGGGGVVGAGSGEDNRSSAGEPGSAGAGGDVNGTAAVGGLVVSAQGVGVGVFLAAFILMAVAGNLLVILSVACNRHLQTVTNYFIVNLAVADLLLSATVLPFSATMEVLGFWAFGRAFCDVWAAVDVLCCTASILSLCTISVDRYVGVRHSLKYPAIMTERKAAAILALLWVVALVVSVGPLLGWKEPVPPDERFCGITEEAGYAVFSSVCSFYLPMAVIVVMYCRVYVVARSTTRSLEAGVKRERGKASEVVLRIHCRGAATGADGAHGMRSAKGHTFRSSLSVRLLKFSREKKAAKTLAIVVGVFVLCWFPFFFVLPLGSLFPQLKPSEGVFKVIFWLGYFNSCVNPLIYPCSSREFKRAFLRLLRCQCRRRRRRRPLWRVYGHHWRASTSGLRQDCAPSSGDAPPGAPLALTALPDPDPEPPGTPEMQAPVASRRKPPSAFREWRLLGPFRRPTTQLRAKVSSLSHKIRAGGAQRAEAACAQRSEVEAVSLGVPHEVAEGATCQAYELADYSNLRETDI
Put plainly: Displacement of [3H]-Prazosin from human alpha-1D adrenergic receptor transfected in CHO cell membranes after 2 hrs by microplate scintillation counting analysis. The gist of the method: (§2)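 Radioligand competition binding used [3H]prazosin on membranes from CHO cells transfected with human cloned α1A-, α1B- or α1D-adrenoceptors.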
On the technique in general: Displacement assays read how much labelled ligand stays bound in the presence of the test substance.

Data set [4] is described as follows: Drug uptake in HEK293A cells at 20 nM after 5 mins by DiD dye-based confocal microscopic analysis. As to conditions: human, hek293-a, 0.02 µM. It counts as ADME, cell-based. The gist of the method: (§3)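 α1A-AR- or α1D-AR-transfected HEK293A cells, or untransfected HEK293A cells as the receptor-free control, were incubated with the probe plus DiD (red, colocalization) for 5 min at 37 °C. Probe signal was compared with the DiD-stained surface for subcellular localization by fluorescence microscopy.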

The target of data set [5] is T2, Alpha-1B adrenergic receptor (Homo sapiens, UniProt P35368).
T2 sequence (P35368 whole entry): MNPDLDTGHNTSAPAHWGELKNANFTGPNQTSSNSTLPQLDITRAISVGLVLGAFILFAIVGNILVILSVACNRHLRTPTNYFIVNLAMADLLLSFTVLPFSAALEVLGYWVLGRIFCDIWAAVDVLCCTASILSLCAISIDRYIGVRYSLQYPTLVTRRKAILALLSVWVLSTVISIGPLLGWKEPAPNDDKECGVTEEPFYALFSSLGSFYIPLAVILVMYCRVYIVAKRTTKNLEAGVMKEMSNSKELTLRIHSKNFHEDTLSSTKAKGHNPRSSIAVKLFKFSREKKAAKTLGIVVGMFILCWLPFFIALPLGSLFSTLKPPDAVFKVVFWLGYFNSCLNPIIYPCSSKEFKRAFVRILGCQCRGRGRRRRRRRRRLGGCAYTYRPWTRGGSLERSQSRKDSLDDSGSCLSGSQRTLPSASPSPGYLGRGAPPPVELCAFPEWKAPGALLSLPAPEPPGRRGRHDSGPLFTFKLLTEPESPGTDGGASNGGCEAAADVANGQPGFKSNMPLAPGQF
Put plainly: Displacement of [3H]-Prazosin from human alpha-1B adrenergic receptor transfected in CHO cell membranes after 2 hrs by microplate scintillation counting analysis. The procedure, abridged:
as §2

Data set [6] addresses T3, Alpha-1A adrenergic receptor (Homo sapiens, UniProt P35348).
T3 sequence (P35348 whole entry): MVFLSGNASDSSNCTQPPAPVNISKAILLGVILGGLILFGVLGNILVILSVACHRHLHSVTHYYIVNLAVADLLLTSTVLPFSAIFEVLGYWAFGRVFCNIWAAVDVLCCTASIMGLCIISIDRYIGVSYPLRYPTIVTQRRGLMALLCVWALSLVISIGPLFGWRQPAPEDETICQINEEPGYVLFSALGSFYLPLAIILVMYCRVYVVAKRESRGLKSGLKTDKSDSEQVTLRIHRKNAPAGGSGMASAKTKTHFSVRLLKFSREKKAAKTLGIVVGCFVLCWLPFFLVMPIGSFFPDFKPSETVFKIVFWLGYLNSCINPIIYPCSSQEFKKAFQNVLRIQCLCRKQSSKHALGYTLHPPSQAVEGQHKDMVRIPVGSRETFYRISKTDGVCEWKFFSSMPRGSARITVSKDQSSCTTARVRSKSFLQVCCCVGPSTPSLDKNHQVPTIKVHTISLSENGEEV
Put plainly: Displacement of [3H]-Prazosin from human alpha-1A adrenergic receptor transfected in CHO cell membranes after 2 hrs by microplate scintillation counting analysis. The gist of the method: as §2

The target of data set [7] is T4, Alpha-1A adrenergic receptor (Homo sapiens) (UniProt P35348).
T4 sequence (whole entry): T3 sequence (P35348 whole entry)
Put plainly: Binding affinity to alpha-1A adrenergic receptor (unknown origin) transfected in HEK293A cells at 20 nM after 5 mins by DiD dye-based confocal microscopic analysis. It counts as cell-based. As to conditions: HEK293-A. The procedure, abridged: as §3

Data set [8] deals with T4, Alpha-1A adrenergic receptor (Homo sapiens). Put plainly: Binding affinity to alpha-1A adrenergic receptor (unknown origin) transfected in HEK293A cells at 20 nM after 5 mins by DiD dye-based confocal microscopic analysis in presence of alpha1 adrenergic receptor antagonist tamsulosin. As to conditions: HEK293-A. It counts as cell-based. The procedure, abridged:
(§4)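 Transfected HEK293A cells expressing α1A-AR or α1D-AR were incubated with the probe, DiD and tamsulosin as competing α1-AR antagonist for 5 min at 37 °C. Fluorescence labelling was imaged by confocal microscopy.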

In data set [9] the target is T5, Alpha-1D adrenergic receptor (Homo sapiens) (UniProt P25100).
T5 sequence (whole entry): T1 sequence (P25100 whole entry)
Put plainly: Binding affinity to alpha-1D adrenergic receptor (unknown origin) transfected in HEK293A cells at 10 nM after 5 mins by DiD dye-based confocal microscopic analysis. It counts as cell-based. As to conditions: HEK293-A. The gist of the method:
as §3

Data set [10] has as its target T5, Alpha-1D adrenergic receptor (Homo sapiens). Put plainly: Binding affinity to alpha-1D adrenergic receptor (unknown origin) transfected in HEK293 cells at 20 nM after 20 mins by flow cytometric analysis. It counts as cell-based. Background: Flow cytometry measures light scatter and fluorescence of single cells or particles in a stream.
Data set [11] shares this target. Put plainly: Binding affinity to alpha-1D adrenergic receptor (unknown origin) transfected in HEK293A cells at 10 nM after 5 mins by DiD dye-based confocal microscopic analysis in presence of alpha1 adrenergic receptor antagonist tamsulosin. As to conditions: HEK293-A. It counts as cell-based. The gist of the method: as §4
Data set [12] can be described thus: Drug uptake in HEK293A cells at 10 nM after 5 mins by DiD dye-based confocal microscopic analysis. As to conditions: human, hek293-a, 0.01 µM. It counts as ADME, cell-based. The gist of the method: as §3

Calls of active or inactive are those of the source. No cut-off for these calls is given here.

One may read the IC50 as the point on the concentration scale where inhibition reaches its midpoint. With `COc1cc2nc(N3CCN(C(=O)C4COc5ccccc5O4)CC3)nc(N)c2cc1OC` (stereo not given) [DOXAZOSIN], the IC50 in [1] was found to be 19 µM; in data set [2], 22 µM.
In general, Ki refers to the equilibrium dissociation constant of an inhibitor or competing ligand from its target. Read a low Ki as higher affinity. With `CCN(CC)c1ccc2cc(-n3cc(CN4CCN(c5nc(N)c6cc(OC)c(OC)cc6n5)CC4)nn3)c(=O)oc2c1`, the 50% inhibitory concentration (IC50) in data set [3] was 0.0452 µM; in data set [5] it was 0.0524 µM; in data set [6], 0.0524 µM; in data set [1], 26 µM; in data set [2], 17 µM. In addition, the Ki in [3] was 0.0275 µM; in data set [5] it was 0.0299 µM; in data set [6], 0.0299 µM. Moreover, the Drug uptake entry in [4] is recorded as “Active”. Further, the result in [7] was Active. Moreover, the outcome in [8] was inactive.
Take `CCN(CC)c1ccc2cc(-n3cc(C(=O)N4CCN(c5nc(N)c6cc(OC)c(OC)cc6n5)CC4)nn3)c(=O)oc2c1`: the IC50 in data set [3] was 0.0022 µM; in [5] it was 0.0012 µM; in data set [6] it was 0.0006 µM; in data set [1], 12 µM; in data set [2], 32 µM. Also, the results for the Ki in [3], in data set [5] and in data set [6] were 0.0004 µM, 0.0001 µM and 0.0003 µM, respectively. Further, the outcome in [9] and in data set [10] was Active. Besides, the outcome in data set [11] was inactive. In addition, the Drug uptake entry in [12] is on record as “Active”.

The values are drawn from ChEMBL document CHEMBL3580589, “Discovery of Quinazoline-Based Fluorescent Probes to α1-Adrenergic Receptors” (ACS Med Chem Lett, 2015).
